Converted amounts (≈) assume the structure as drawn. The source made the active and inactive calls. The rule behind the calls is not given here.
Experiments:
[1] = Aqueous solubility of compound in PBS buffer at 1 to 100 ug/ml at pH 7.3 to 7.5 measured after 24 hrs by HPLC analysis; format: physicochemical
Summary of the method: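 3 mg compound in 3 mL PBS (pH 7.3-7.5) shaken 24 h at 25 °C, then centrifuged. Supernatant mixed 1:1 with acetonitrile and analysed by HPLC (C18, 1 mL/min). Solubility calculated from a standard curve (1 mg/mL methanol stock) and the dilution factor.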

[2] = system: Lacticaseibacillus paracasei; experiment: Effect on growth of Lactobacillus casei ATCC 334 measured after 48 hrs in 5% CO2 by CLSI method
Clostridioides difficile [3] = experiment: Antibacterial activity against Clostridium difficile VPI 10463 ATCC 43255 assessed as bacterial growth inhibition incubated for 48 hrs under anaerobic condition by CLSI protocol based assay; format: functional; details: ATCC 43255 VPI 10463, 48 h
Summary of the method: (§1)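 Broth microdilution following CLSI guidance. Strains pre-grown anaerobically on BHIS agar (BHI plus yeast extract, vitamin K1, hemin) at 37 °C for 48 h. ~10^5 CFU/mL in BHIS broth added to serial compound dilutions. Incubated anaerobically at 37 °C for 48 h. MIC is the lowest concentration showing visible growth inhibition.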

Clostridioides difficile [4] = experiment: Antibacterial activity against Clostridium difficile 4118 ATCC BAA 1870 assessed as bacterial growth inhibition incubated for 48 hrs under anaerobic condition by CLSI protocol-based assay; format: functional; details: 4118 ATCC BAA 1870, 48 h; summary of the method: as §1
Enterobacter cloacae = experiment: Effect on growth of Enterobacter cloacae ATCC BAA 1143 assessed as bacterial growth inhibition measured after 16 to 18 hrs grown in tryptic soy medium by CLSI method; format: organism-based; details: in vivo
Summary of the method: (§2)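 CLSI microdilution. Colonies from TSA (16-20 h, 37 °C) suspended in PBS to 0.5 McFarland, then diluted in TSB to ~10^5 CFU/mL. Incubated with serial compound dilutions for 16-20 h at 37 °C. MIC is the lowest concentration inhibiting growth.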

Escherichia coli = experiment: Effect on growth of Escherichia coli ATCC 25922 assessed as bacterial growth inhibition measured after 16 to 18 hrs by CLSI method; format: organism-based; details: in vivo; summary of the method: as §2
[5] = Effect on growth of Lactobacillus crispatus JV-V01 HM 103 measured after 48 hrs in 5% CO2 by CLSI method; details: lactobacillus crispatus jv-v01, 48 h
Bifidobacterium bifidum = experiment: Effect on growth of Bifidobacterium bifidum 212A ATCC 11863 measured after 48 hrs in anerobic conditions by CLSI method; format: organism-based; details: in vivo
Caco-2 = experiment: Cytotoxicity against human Caco2 cells at > 256 uM measured after 2 hrs by MTS assay; format: cell-based; details: caco-2, 2 h
HRT-18 cell line = experiment: Cytotoxicity against human HRT18 cells at > 256 uM measured after 2 hrs by MTS assay; format: cell-based; details: hrt-18, 2 h
[6] = Stability of compound in simulated gastric fluid assessed as parent compound remaining at pH 1.6 measured after 8 hrs by HPLC analysis; format: ADME; details: read-out: Stability
Summary of the method: (§3)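 200 µL of a 50 µg/mL methanol stock mixed with 800 µL SGF (pH 1.6) or SIF (pH 6.0), stirred at 37 °C. Sampled at 4 and 8 h for isocratic HPLC (acetonitrile/water 50:50, 1.0 mL/min, 254 nm). Percent remaining calculated as AUC after incubation / AUC before incubation.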

[7] = Stability of compound in simulated intestinal fluid assessed as parent compound remaining at pH 6 measured after 8 hrs by HPLC analysis; format: ADME; details: read-out: Stability; summary of the method: as §3
[8] = Stability of compound in simulated intestinal fluid assessed as parent compound remaining at pH 6 measured after 4 hrs by HPLC analysis; format: ADME; details: read-out: Stability; summary of the method: as §3
Vero = experiment: Cytotoxicity against African green monkey Vero cells at > 256 uM measured after 2 hrs by MTS assay; format: cell-based; details: chlorocebus sabaeus
[9] = Stability of compound in simulated gastric fluid assessed as parent compound remaining at pH 1.6 measured after 4 hrs by HPLC analysis; format: ADME; details: read-out: Stability; summary of the method: as §3
[10] = Effect on growth of Lactobacillus gasseri EX336960VC03 HM 400 measured after 48 hrs in 5% CO2 by CLSI method; details: lactobacillus gasseri ex336960vc03, 48 h
Clostridioides difficile [11] = experiment: Bactericidal activity against Clostridium difficile 4118 ATCC BAA 1870 assessed as reduction in bacterial colony forming units at 8 fold MIC preincubated followed by re-plating on BHIS agar plate and measured after 24 hrs under anaerobic condition by time-kill assay; format: functional, organism-based
[12] = Drug level in CDI patient plasma at 200 mg, po administered every 12 hrs for 10 days and measured 3 to 5 hrs post last dose by LC-MS/MS analysis; format: ADME, organism-based; details: human, in vivo
Clostridioides difficile [13] = experiment: Ratio of MBC99.9 to MIC for Clostridium difficile 4118 ATCC BAA 1870; format: functional
Clostridioides difficile [14] = experiment: Bactericidal activity against Clostridium difficile 4118 ATCC BAA 1870 assessed as reduction in bacterial colony forming units at 8 fold MIC preincubated followed by re-plating on BHIS agar plate and measured after 6 hrs under anaerobic condition by time-kill assay relative to control; format: functional; parameters: scale not given: the % may be the effect or the level left
Clostridioides difficile [15] = experiment: Bactericidal activity against Clostridium difficile 4118 ATCC BAA 1870 incubated for 48 hrs followed by re-plating on BHIS agar plates and measured after 24 hrs; format: functional; details: read-out: MBC99.9
[16] = Cytotoxicity against human HRT18 cells measured after 2 hrs by MTS assay; format: cell-based; details: HRT-18 cells
[17] = Cytotoxicity against African green monkey Vero cells measured after 2 hrs by MTS assay; format: cell-based; details: chlorocebus sabaeus
[18] = Cytotoxicity against human Caco2 cells measured after 2 hrs by MTS assay; format: cell-based; details: Caco-2 cells

Row | SMILES | solubility at 24 h [1] | MIC [2] | MIC (Clostridioides difficile [3]) | MIC (Clostridioides difficile [4]) | MIC (Enterobacter cloacae) | MIC (Escherichia coli) | MIC [5] | MIC (Bifidobacterium bifidum) | Activity (Caco-2) | Activity (HRT-18 cell line) | remaining at 8 h [6] | remaining at 8 h [7] | remaining at 4 h [8] | Activity (Vero) | remaining at 4 h [9] | MIC [10] | also measured
1 | Cc1nc(N2CCOCC2)c2scc([N+](=O)[O-])c2n1 | 0.0187 mg/mL (≈ 66.7 µM) | > 913 µM | 14 µM (≈ 3.92 µg/mL) | 14 µM (≈ 3.92 µg/mL) | > 913 µM | > 913 µM | > 913 µM | > 913 µM | Non-Toxic | Non-Toxic | < 10% | 80% | 79% | Non-Toxic | < 10% | > 913 µM | –
2 | Cc1nc2c([N+](=O)[O-])csc2c(=O)n1CCCc1ccccc1 | 0.0108 mg/mL (≈ 32.7 µM) | > 777 µM | 12 µM (≈ 3.95 µg/mL) | 12 µM (≈ 3.95 µg/mL) | > 777 µM | > 777 µM | > 777 µM | > 777 µM | Non-Toxic | Non-Toxic | < 10% | < 10% | < 10% | Non-Toxic | 45% | > 777 µM | –
3 | CCc1c(Cl)c(O)c(Cl)c(O)c1C(=O)O[C@H]1[C@H](O)[C@H](OC)[C@H](OC/C2=C\C=C\C[C@H](O)/C(C)=C/[C@H](CC)[C@@H](O[C@@H]3OC(C)(C)[C@@H](OC(=O)C(C)C)[C@H](O)[C@@H]3O)/C(C)=C/C(C)=C/C[C@@H]([C@@H](C)O)OC2=O)O[C@@H]1C [FIDAXOMICIN] | – | > 242 µM | 0.1 µM (≈ 0.106 µg/mL) | 0.1 µM (≈ 0.106 µg/mL) | – | – | 30 µM (≈ 31.7 µg/mL) | > 242 µM | – | – | – | – | – | – | – | <= 2 uM | Activity (Clostridioides difficile [11]): Active; Cp [12]: 0.025 to 0.05 µg/mL
4 | O=c1[nH]c(/C=C/c2ccc(F)cc2)nc2c([N+](=O)[O-])csc12 | 0.0148 mg/mL (≈ 46.6 µM) | > 807 µM | 6 µM (≈ 1.9 µg/mL) | 3 µM (≈ 0.952 µg/mL) | > 807 µM | > 807 µM | > 807 µM | > 807 µM | Non-Toxic | Non-Toxic | 48% | 51% | 60% | Non-Toxic | 50% | > 807 µM | Ratio (Clostridioides difficile [13]): 2; Activity (Clostridioides difficile [14]): 100%; MBC (Clostridioides difficile [15]): 6 µM (≈ 1.9 µg/mL)
5 | Cc1nc2c([N+](=O)[O-])csc2c(=O)[nH]1 | > 0.5 mg/mL | > 1212 µM | 38 µM (≈ 8.03 µg/mL) | 19 µM (≈ 4.01 µg/mL) | > 1212 µM | > 1212 µM | > 1212 µM | > 1212 µM | Non-Toxic | Non-Toxic | 90% | 76% | 91% | Non-Toxic | 90% | > 1212 µM | CC50 at 2 h [16]: > 606 µM; CC50 at 2 h [17]: > 606 µM; CC50 at 2 h [18]: > 606 µM
6 | Cc1nc2c([N+](=O)[O-])csc2c(=O)n1Cc1ccc([N+](=O)[O-])cc1 | 0.0127 mg/mL (≈ 36.8 µM) | > 739 µM | 12 µM (≈ 4.16 µg/mL) | 6 µM (≈ 2.08 µg/mL) | > 739 µM | > 739 µM | > 739 µM | > 739 µM | Non-Toxic | Non-Toxic | > 95% | 90% | > 95% | Non-Toxic | > 95% | > 739 µM | –
